In general, inhibition refers to the share of the control response that was lost under treatment. The term ED50 denotes the midpoint of the dose-response relation. A word on the inhibition in vivo: it is the relative decrease from the control value, in per cent.

This is an account of results in ChEMBL document CHEMBL3588770, “Novel spirohydantoin derivative as a potent multireceptor-active antipsychotic and antidepressant agent” (Bioorg Med Chem, 2015).

Data set [1] addresses D(3) dopamine receptor (Homo sapiens) (UniProt P35462). The experiment in a line: Agonist activity at human recombinant D3 receptor expressed in CHO cells assessed as intracellular cAMP release at 1 uM by HTRF method. The data set is classed as functional, cell-based. In outline:
(§1)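 Functional assays run by a contract lab on CHO or HEK-293 cells stably expressing the human receptor. Read-out was intracellular cAMP, IP1 or Ca2+ release. A single test concentration of 1.0E-06 was used, in duplicate. Data are mean % of the control response.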
(In general: In TR-FRET formats the signal depends on donor and acceptor labels being close together.)

For data set [2], the target named is T1, D(4) dopamine receptor (Homo sapiens) (UniProt P21917).
T1 sequence (whole entry): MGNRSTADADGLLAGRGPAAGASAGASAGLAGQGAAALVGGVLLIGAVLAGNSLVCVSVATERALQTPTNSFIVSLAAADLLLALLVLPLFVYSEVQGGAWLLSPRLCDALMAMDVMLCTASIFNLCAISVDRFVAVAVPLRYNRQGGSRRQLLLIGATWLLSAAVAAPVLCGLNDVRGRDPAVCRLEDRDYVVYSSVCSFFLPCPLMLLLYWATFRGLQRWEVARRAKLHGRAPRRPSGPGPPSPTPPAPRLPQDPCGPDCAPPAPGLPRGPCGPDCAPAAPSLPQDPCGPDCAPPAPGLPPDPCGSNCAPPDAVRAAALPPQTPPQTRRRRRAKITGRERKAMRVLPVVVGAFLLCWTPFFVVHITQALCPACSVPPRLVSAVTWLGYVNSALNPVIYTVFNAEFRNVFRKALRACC
The experiment in a line: Agonist activity at human recombinant D4 receptor expressed in CHO cells assessed as intracellular cAMP release at 1 uM by HTRF method. It counts as functional, cell-based. The procedure, abridged: as §1

Data set [3] deals with 5-hydroxytryptamine receptor 2A (Homo sapiens) (UniProt P28223). Put plainly: Antagonist activity at human recombinant 5HT2A receptor expressed in HEK293 cells assessed as inhibition of serotonin-induced intracellular IP1 release at 1 uM by HTRF assay. The data set is classed as functional, cell-based. The procedure, abridged: as §1
5-hydroxytryptamine receptor 2A (Homo sapiens), sequence (P28223 whole entry): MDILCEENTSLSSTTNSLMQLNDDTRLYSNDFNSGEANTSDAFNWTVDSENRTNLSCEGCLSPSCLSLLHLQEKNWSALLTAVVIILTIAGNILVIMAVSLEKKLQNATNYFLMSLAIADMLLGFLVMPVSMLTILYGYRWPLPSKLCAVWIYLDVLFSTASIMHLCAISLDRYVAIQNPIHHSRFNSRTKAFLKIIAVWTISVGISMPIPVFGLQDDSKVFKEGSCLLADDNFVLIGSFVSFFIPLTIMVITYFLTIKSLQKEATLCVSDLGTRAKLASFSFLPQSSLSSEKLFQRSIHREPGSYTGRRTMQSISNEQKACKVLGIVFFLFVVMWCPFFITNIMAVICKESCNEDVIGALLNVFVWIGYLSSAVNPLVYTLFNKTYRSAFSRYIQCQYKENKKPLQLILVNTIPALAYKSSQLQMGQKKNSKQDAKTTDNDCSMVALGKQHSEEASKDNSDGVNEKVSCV
Data set [4] concerns the target 5-hydroxytryptamine receptor 7 (Homo sapiens) (UniProt P34969). Put plainly: Antagonist activity at human recombinant 5HT7 receptor expressed in CHO cells assessed as inhibition of serotonin-induced intracellular cAMP release at 1 uM by HTRF assay. It counts as functional, cell-based. In outline:
as §1

Data set [5] addresses Histamine H1 receptor (Homo sapiens) (UniProt P35367). Put plainly: Agonist activity at human recombinant H1 receptor expressed in HEK-293 cells assessed as intracellular Ca2+ release at 1 uM by fluorimetry. As to conditions: HEK293. The data set is classed as functional, cell-based. The procedure, abridged:
as §1

Data set [6] relates to Mus musculus. The experiment in a line: In vivo agonist activity at D2 receptor in ip dosed Swiss albino mouse assessed as induction of climbing behaviour. The data set is classed as functional, organism-based.
Data set [7] has as its system Mus musculus. The experiment in a line: In vivo antagonist activity at D2 receptor in ip dosed Swiss albino mouse assessed as inhibition of apomorphine-induced climbing behaviour administered 10 mins prior to apomophine injection measured after 20 mins. The data set is classed as functional. The procedure, abridged:
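Male Swiss albino mice, 5-6 per dose, in metal-bar cages. Compound i.p. was followed 10 min later by apomorphine 3 mg/kg i.p. Climbing time (2–4 paws on the wall) was measured for 2 min starting 20 min after apomorphine. ID50 is the dose inhibiting climbing by 50%.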

The test system of data set [8] is Mus musculus. The experiment in a line: In vivo partial agonist activity at 5HT1A receptor in CD-1 mouse assessed as change in body temperature at 5 mg/kg, ip measured after 30 mins (reference value: -0.1 degC). It counts as functional, organism-based. The procedure, abridged:
(§2)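 Male CD-1 mice, 7-9 per dose, compound suspended in 1% aqueous Tween 80 and given i.p. at 10 ml/kg. Rectal temperature was taken by thermometer 30, 60, 90 and 120 min after dosing. Change (Δt) is expressed against basal temperature measured at the start. Mean ± SEM, one-way ANOVA with Bonferroni test.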

Data set [9] concerns Mus musculus. The experiment in a line: In vivo partial agonist activity at 5HT1A receptor in CD-1 mouse assessed as change in body temperature at 10 mg/kg, ip measured after 60 mins (reference value: -0.1 degC). The data set is classed as functional, organism-based. In outline:
as §2

The test system of data set [10] is Mus musculus. The experiment in a line: In vivo partial agonist activity at 5HT1A receptor in CD-1 mouse assessed as change in body temperature at 10 mg/kg, ip measured after 120 mins (reference value: -0.1 degC). It counts as functional, organism-based. In outline: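 Male CD-1 mice, 7-9 per dose, dosed i.p. Rectal temperature was recorded at 30, 60, 90 and 120 min. Results are the change from basal temperature taken at the start of the experiment.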

The subject of data set [11] is Rattus norvegicus. Put plainly: Induction of lower lip retraction in Wistar rat at 5 to 40 mg/kg, ip. The data set is classed as functional, organism-based.
In data set [12] the test system is Rattus norvegicus. Put plainly: Inhibition of 8-OH-DPAT-induced lower lip retraction in Wistar rat at 5 to 40 mg/kg, ip administered 45 mins before 8-OH-DPAT administration. It counts as functional, organism-based. The procedure, abridged: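 Wistar rats, 5-6 per dose, given compound i.p. (1% Tween 80 suspension) 45 min before 8-OH-DPAT (1 mg/kg). Lower lip retraction was scored 15, 30 and 45 min after 8-OH-DPAT on a 0/0.5/1 scale (incisor visibility), giving a maximum total of 3. Mean ± SEM, ANOVA with Bonferroni test.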

For data set [13], the system named is Mus musculus. Put plainly: In vivo agonist activity at 5HT2A receptor in Swiss albino mouse assessed as induction of head twitch response at 5 to 40 mg/kg, ip. The data set is classed as functional, organism-based.
Data set [14] relates to Mus musculus. The experiment in a line: In vivo antagonist activity at 5HT2A receptor in ip dosed Swiss albino mouse assessed as inhibition of (+/-)-DOI-induced head twitch response. It counts as functional. The procedure, abridged:
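Male Swiss albino mice, 5-6 per dose, habituated 20 min in glass cages. Compound was given i.p. 60 min pretest. Head twitches were induced by (±)DOI 2.5 mg/kg and counted for 20 min. ID50 is the dose inhibiting twitches by 50%.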

Data set [15] concerns Mus musculus. Put plainly: Toxicity in ip dosed spontaneous locomotor activity CD-1 mouse model assessed as dose required to cause sedation. The data set is classed as organism-based. The note with it: in vivo. In outline:
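CD-1 mice, 8-10 per dose, with compound given i.p. in 1% Tween 80 suspension 60 min before testing. After 30 min habituation in individual cages, ambulation (channel crossings) was counted over 1 h, recorded every 5 min. Mean ± SEM, one-way ANOVA with Bonferroni test.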

The subject of data set [16] is Mus musculus. Put plainly: Anti-depressant like activity in Swiss albino mouse assessed as shortening of immobility time at 2.5 mg/kg, ip by forced swim test. The data set is classed as functional. In outline: (§3)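 Forced swim test in male Swiss albino mice, 7-9 per dose. Compound was given i.p. in 1% Tween 80 at 10 ml/kg, 60 min pretest. Mice swam for 6 min in a cylinder with 6 cm of water at 23-25 °C. Immobility was scored over the last 4 min. Analysis was one-way ANOVA with Bonferroni.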

Data set [17] relates to Mus musculus. The experiment in a line: Anti-depressant like activity in Swiss albino mouse assessed as shortening of immobility time at 5 mg/kg, ip by forced swim test. It counts as functional. In outline: as §3
Data set [18] relates to Mus musculus. Put plainly: Antianxiety-like activity in Swiss albino mouse assessed as number of punished crossings at 0.312 to 5 mg/kg, ip by four-plate test. It counts as functional, organism-based. In outline:
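Four-plate test in male Swiss albino mice, 8-10 per dose, dosed i.p. in Tween 80 vehicle. After 15-s habituation, a 0.8 mA, 0.5 s foot shock was given at each plate crossing, with a 3 s shock-free interval. Punished crossings were counted over a 1-min session.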

The species entered for data set [19] is Mus musculus. Put plainly: Ratio of MED for catalepsy in CD-1 mouse to ED50 for antipsychotic activity in CD-1 mouse.

Activity calls are given as the source filed them. The rule behind the calls is not given here.

D(3) dopamine receptor (Homo sapiens), sequence (P35462 whole entry): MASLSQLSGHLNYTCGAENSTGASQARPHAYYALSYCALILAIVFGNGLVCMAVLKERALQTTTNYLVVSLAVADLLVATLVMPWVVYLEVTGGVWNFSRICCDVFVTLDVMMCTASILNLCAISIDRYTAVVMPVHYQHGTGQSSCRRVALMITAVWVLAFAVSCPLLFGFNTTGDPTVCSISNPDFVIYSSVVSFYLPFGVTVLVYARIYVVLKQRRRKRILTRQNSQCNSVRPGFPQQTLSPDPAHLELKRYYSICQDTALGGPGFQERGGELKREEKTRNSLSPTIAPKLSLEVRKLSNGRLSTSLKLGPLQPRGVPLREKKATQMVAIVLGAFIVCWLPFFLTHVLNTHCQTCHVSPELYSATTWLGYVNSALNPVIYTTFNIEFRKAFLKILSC
Histamine H1 receptor (Homo sapiens), sequence (P35367 whole entry): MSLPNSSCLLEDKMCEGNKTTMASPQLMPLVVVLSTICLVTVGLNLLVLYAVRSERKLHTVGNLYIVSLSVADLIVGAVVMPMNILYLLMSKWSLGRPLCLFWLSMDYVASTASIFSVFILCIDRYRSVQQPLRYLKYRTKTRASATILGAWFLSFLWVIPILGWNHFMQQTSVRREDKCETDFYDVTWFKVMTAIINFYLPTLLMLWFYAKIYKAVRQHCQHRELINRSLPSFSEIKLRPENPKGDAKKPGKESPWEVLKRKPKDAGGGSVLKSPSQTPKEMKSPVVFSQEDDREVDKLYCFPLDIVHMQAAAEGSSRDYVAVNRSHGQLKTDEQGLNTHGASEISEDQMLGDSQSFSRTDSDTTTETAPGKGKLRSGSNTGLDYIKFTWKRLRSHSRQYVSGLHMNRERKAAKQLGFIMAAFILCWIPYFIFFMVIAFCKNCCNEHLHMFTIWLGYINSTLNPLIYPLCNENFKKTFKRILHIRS
5-hydroxytryptamine receptor 7 (Homo sapiens), sequence (P34969 whole entry): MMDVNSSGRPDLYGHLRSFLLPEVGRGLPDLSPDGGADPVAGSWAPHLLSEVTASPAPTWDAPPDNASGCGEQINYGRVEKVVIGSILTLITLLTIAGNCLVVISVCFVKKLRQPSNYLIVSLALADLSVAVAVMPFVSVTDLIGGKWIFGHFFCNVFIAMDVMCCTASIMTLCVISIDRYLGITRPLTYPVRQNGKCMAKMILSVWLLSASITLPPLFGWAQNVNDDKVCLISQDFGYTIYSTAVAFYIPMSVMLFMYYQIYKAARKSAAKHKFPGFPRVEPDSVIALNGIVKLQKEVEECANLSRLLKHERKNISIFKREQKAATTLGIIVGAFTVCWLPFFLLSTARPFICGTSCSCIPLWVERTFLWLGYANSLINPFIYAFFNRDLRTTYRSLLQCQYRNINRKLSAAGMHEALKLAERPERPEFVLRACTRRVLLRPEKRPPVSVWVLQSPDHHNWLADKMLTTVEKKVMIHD

`COc1ccccc1N1CCN(CCCCN2C(=O)NC3(CCCc4ccccc43)C2=O)CC1` (centres undefined): the Activity in [1] is 18%; in data set [2], 15%; in data set [5] it was -2%; with Mus musculus [15], 2.5 mg/kg. The figures for the inhibition in data set [3] and in [4] were 27% and 43%, respectively. The outcome in the data set with Mus musculus [6], in the data set on Rattus norvegicus [11], in the data set with Mus musculus [13] and in the data set with Mus musculus [18] was inactive. Besides, the ED50 was 37.9 mg/kg in the data set on Mus musculus [7] and 19.6 mg/kg in the data set with Mus musculus [14]. Further, the deltaT in the data set on Mus musculus [8] is -0.8 °C; with Mus musculus [9], -1.3 °C; in the data set with Mus musculus [10], -1.2 °C. In the data set on Rattus norvegicus [12], the inhibition entry is “Active”. Further, in the data set with Mus musculus [16], the inhibition in vivo at 2.5 mg/kg is 37%. Further, in the data set with Mus musculus [17], the inhibition in vivo at 5 mg/kg amounted to 45%. The Ratio in the data set listed under Mus musculus [19] is recorded as 50.

Consider `COc1ccccc1N1CCN(CCCCN2C(=O)NC3(CCc4ccccc43)C2=O)CC1` (centres undefined), for which the Activity is 20% in [1], 27% in data set [2] and -2% in data set [5]. The inhibition in data set [3] was 18%; in [4], 28%.
